Experimental data collected from several papers.
Compare with care: the assays were run in different laboratories.
Target: Serine/threonine-protein kinase 32C (STK32C, Homo sapiens, UniProt Q86UX6)

| SMILES | assay | conditions | remaining binding [%] |
| --- | --- | --- | --- |
| c1cnn2ncc(-c3ccnc(N4CCC45COC5)n3)c2c1 | binding | 1 µM | 68 |
| Cc1c(NC(=O)c2cc(C(N)=O)nc3cc(F)ccc23)c(C(F)(F)F)nn1Cc1ccc(C#N)cc1 | binding, competition with immobilised ligand | 1 µM | 69 |
| CC(C)(C)c1ccc(-c2nc(CBr)nn2-c2cccc(O)c2)cc1 | cell-free assay, competition with immobilised ligand | 10 µM | 54 |
| COc1ncc2cc3ccccc3nc2c1C#N | cell-free assay, competition with immobilised ligand | 5 µM | 100 |
| O=C(NCc1ncc(C(F)(F)F)cc1Cl)c1ccc2c(c1)C1(CCS(=O)(=O)CC1)[C@@H](C1CC1)N2S(=O)(=O)c1ccc(F)cc1 | cell-free assay, competition with immobilised ligand | 1 µM | 100 |
| C[C@@H]1CN(c2ccc3ncc(-c4ccc5[nH]nc(C6CC6)c5c4)n3n2)C[C@H](C)O1 | binding, competition with immobilised ligand | 0.5 µM | 100 |
| O=C(Nc1c[nH]nc1C(=O)NC1CCNCC1)c1cc(F)cc(F)c1 | binding, competition with immobilised ligand | 1 µM | 97 |
| Nc1ncc2c(n1)-c1c([nH]c3ccc(C#CC4CC4)cc13)CCCC2 | binding, competition with immobilised ligand | 1 µM | 100 |
| C[C@@H](c1ccc(-n2cnc3c(N)ncnc32)cc1)N1CCc2nn(C)c(Cc3ccccc3)c2C1=O | binding, competition with immobilised ligand | 0.1 µM | 89 |
| O=C(c1ccc(Nc2ncc(Cl)c(-c3cc4ccccc4s3)n2)cc1)N1CCC(N2CCCC2)CC1 | binding, competition with immobilised ligand | 1 µM | 100 |
| N[C@H]1CCN(c2nccc(-c3cnn4ncccc34)n2)C1 | binding | 1 µM | 97 |
| Cc1nc(Cc2cccc(C(F)(F)F)c2)sc1-c1ccc(C(N)=O)nc1 | cell-free assay, competition with immobilised ligand | 1 µM | 87 |
| C[C@H]1CCN(c2nccc(-c3cnn4ncccc34)n2)C1 | binding | 1 µM | 100 |
| O=C(NCCCN1CCOCC1)c1ccc(Nc2ncc(Cl)c(-c3ccc(Cl)s3)n2)cc1 | binding, competition with immobilised ligand | 1 µM | 100 |
| CN(CCCC(F)(F)F)c1nccc(-c2cnn3ncccc23)n1 | binding | 1 µM | 65 |
| Cc1c[nH]c2nccc(Oc3c(F)cc(Nc4cc(Cl)nc(N)n4)cc3F)c12 | cell-free assay, competition with immobilised ligand | 0.1 µM | 93 |
| COc1ccnn2ncc(-c3ccnc(N(C)C)n3)c12 | binding | 1 µM | 80 |
| FC(F)(F)Oc1cccc(-c2cnc3ccc(-c4ccncc4)nn23)c1 | binding, competition with immobilised ligand | 5 µM | 89 |
| CNC(=O)[C@@H]1CC[C@@H](n2c(-c3ccc4cnccc4c3)nc3ccc(C(=O)NCc4cccc(C(N)=O)c4)cc32)C1 | binding, competition with immobilised ligand | 1 µM | 93 |
| CN1CCN(c2cnc3c(C4CCN(C(=O)c5ccc(OC(F)(F)F)cc5N)CC4)ncnc3c2)CC1 | cell-free assay, competition with immobilised ligand | 1 µM | 100 |
| O=C(c1ccc(Nc2ncc(Cl)c(-c3ccc(Cl)s3)n2)cc1)N1CCC(N2CCCC2)CC1 | binding, competition with immobilised ligand | 1 µM | 100 |
| O=C(Nc1cnc(Oc2ccc(F)cc2)nc1)N1CCc2ncccc2[C@@H]1c1ccc(F)cc1 | cell-free assay, competition with immobilised ligand | 1 µM | 96 |
| CN(C)c1ncc(F)c(-c2cnn3ncccc23)n1 | binding | 1 µM | 87 |
| CS(=O)(=O)N1CCCC(NC(=O)[C@H](CCC2CCCCC2)NC(=O)c2ccc(CNc3ncnc4c3nnn4-c3ccccc3)cc2)C1 (stereo partly shown) | cell-free assay, competition with immobilised ligand | 0.1 µM | 100 |
| CN(C)c1nccc(-c2cnn3ncccc23)n1 | binding | 1 µM | 100 |
